# This is a sample that favours compounds with a hit; in the whole collection about 3.1% have one here.
# OX1R antag-1 = blocks the human orexin 1 receptor | O43613 | CHO/OX1R cells, Fluo-8 calcium fluorescence, orexin A | inhibition, % at 5 µM | hit rate 0.43% among 330,000;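 active means inhibition above its plate's threshold, mean inhibition of all tested compounds on the plate plus 3 SD, cut at about 37% in these data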;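 further: 0% = orexin A challenge wells and 100% = SB-334867-A antagonist wells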
# GPR7 antag = antagonists of human GPR7 (neuropeptides B/W receptor 1) | inhibition, % at 4.4 µM | hit rate 1.1% among 290,000 | P48145 | GPR7-expressing cells, fluorescence antagonist assay; in the data active means inhibition above about 16%, passing the limit was not always enough;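 further: cells stimulated with the agonist NPW; 0% = agonist with vehicle and 100% = vehicle without agonist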
# Target sequence (P48145 whole entry, looked up): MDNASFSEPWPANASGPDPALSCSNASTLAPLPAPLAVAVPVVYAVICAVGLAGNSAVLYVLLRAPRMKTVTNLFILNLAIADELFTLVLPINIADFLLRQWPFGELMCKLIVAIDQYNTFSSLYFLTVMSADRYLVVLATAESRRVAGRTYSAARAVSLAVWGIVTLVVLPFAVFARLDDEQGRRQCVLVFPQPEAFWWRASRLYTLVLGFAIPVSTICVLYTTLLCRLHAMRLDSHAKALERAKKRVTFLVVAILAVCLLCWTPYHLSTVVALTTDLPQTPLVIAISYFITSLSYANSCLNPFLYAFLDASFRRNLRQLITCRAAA
# CHO parental Ca = signal in parental CHO cells, OX1R antagonist counter-screen | inhibition, % at 5.6 µM | parental CHO-K1, ATP-induced calcium, Fluo-8 fluorescence | hit rate 0.63% among 330,000;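 active means inhibition above that plate's mean sample inhibition plus 3 SD, cut at about 26% in these data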;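 further: 0% = ATP-challenged DMSO wells and 100% = DMSO wells without ATP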
#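 Measured by: calcium-sensitive Fluo-8 fluorescence / Test system: CHO parental line / Controls: ATP-challenged DMSO wells low, unchallenged DMSO wells high / Measure: % inhibition / Compound: single nominal dose of 5.6 µM per compound / Replicates: single well per compound, no replicates / Reagent: ATP as calcium-mobilizing challenge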
# OX1R antag-2 = blocks the human orexin 1 receptor; OX1R-expressing cells, FRET antagonist read-out; hit rate 1.8% among 330,000; inhibition, % at 6.6 µM; in the data active means inhibition mostly above about 38%, no sharp cut-off; inactive means mostly below about 40%;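 further: 0% = agonist challenge alone and 100% = reference antagonist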
# GalR3 antagonist = human GalR3 antagonism | HEK293 GalR3-CNG cAMP membrane potential fluorescence; galR3 body fused to GalR1 C-terminus | hit rate 0.44% among 360,000 | O60755 | inhibition, % at 3 µM;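 active means inhibition above the screen-wide average plus 3 SD, cut at about 13% in these data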;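 further: forskolin and galanin both at EC90 stimulate the cells; cAMP rise reported by CNG channel membrane potential dye signal; 0% = forskolin plus galanin with DMSO and 100% = forskolin alone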
# Target sequence (O60755 1-299 limits assumed): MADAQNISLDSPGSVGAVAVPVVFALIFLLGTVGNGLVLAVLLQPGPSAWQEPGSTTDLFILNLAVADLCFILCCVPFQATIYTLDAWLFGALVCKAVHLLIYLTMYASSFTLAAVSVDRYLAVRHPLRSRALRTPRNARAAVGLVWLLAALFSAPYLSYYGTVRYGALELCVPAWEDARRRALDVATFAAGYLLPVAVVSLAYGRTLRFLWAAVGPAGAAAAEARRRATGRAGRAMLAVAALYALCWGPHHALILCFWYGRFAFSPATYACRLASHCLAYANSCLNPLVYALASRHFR
# OX1R HTRF conf = confirmation of human orexin 1 receptor antagonists, HTRF format; shares compounds with OX1R antag-2; OX1R-expressing cells, HTRF antagonist assay; inhibition, % at 6.6 µM; hit rate 49% among 1,800; in the data active means inhibition above about 55%;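 further: CHO cells expressing OX1R stimulated with orexin A at about EC80; 0% = agonist challenge alone and 100% = reference antagonist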
# CHO-K1 HTRF = counter-screen: parental CHO-K1 HTRF response. shares compounds with OX1R antag-2. parental CHO-K1 cells, HTRF counterscreen. inhibition, % at 6.6 µM. hit rate 48% among 1,800; in the data active means inhibition above about 17%;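 further: 0% = agonist challenge with vehicle and 100% = vehicle alone without agonist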
# An asterisk follows results filed as active; x = not tested or not shown.
SMILES,OX1R antag-1,GPR7 antag,CHO parental Ca,OX1R antag-2,GalR3 antagonist,OX1R HTRF conf,CHO-K1 HTRF
COc1ccc(CCNC(=O)c2cc3c(=O)n4ccccc4nc3n(CC3CCCO3)c2=N)cc1OC (stereo not drawn),-35,12,-6,82*,-2,60*,77*
O=C(NC1CCCc2c1cnn2-c1ccccc1F)c1ccccn1 (stereo not drawn),0,-9,-8,40,-7,x,x
O=C(O)[C@@H]1CCCN(S(=O)(=O)c2cccc3cccnc23)C1,-7,x,-5,12,-2,x,x
C=CCN=C1NC(CCc2ccccc2)C(C(=O)OC)=C(C)N1C (stereo not drawn),x,x,x,x,-8,x,x
O=C(/C=C/c1ccc([N+](=O)[O-])cc1)NNC(=O)C1CC1,1,-17,-1,137*,3,49,66*
CCOC(=O)c1oc2ccccc2c1COC(=O)CNC(=O)c1cc(OC)c(OC)c(OC)c1,-32,x,-31,35,3,x,x
CCN(CC)c1ccc2cc(C(=O)c3cccs3)c(=O)oc2c1,x,x,x,x,-5,x,x
COCCCNC(=O)CN1C(=O)/C(=C\c2ccc(C)cc2)Sc2ccccc21,15,-1,-13,78*,-9,38,-5
Cc1cc(N=NC(=O)c2ccccc2O)c2ccccc2c1O,-18,-7,-8,120*,-3,94*,48*
COc1ccc(NC(=O)CSc2nc(N)c(NC(=O)c3ccccc3F)c(=O)[nH]2)cc1,2,-10,0,4,-1,x,x
Brc1cc2ccccc2[n+](Cc2ccccc2)c1,-3,x,-15,102*,1,52,62*
Nc1ncnc2nc(SCCOc3ccc(Cl)cc3)[nH]c12,-22,-15,-18,17,-1,x,x
CCCCCCCCN1C(=O)[C@@H](CC(=O)NCCCN2CCCC2=O)C[C@@]2(C(=O)OC)C1=C[C@H](C(C)(C)C)O[C@@H]2C,x,x,x,x,-7,x,x
COCCCNC(=O)[C@@H](Cc1ccccc1)NC(=O)[C@H]1O[C@@H](n2ccc(=O)[nH]c2=O)[C@H](O)[C@@H]1O,x,x,x,x,-7,x,x
CCOC(=O)c1c(C)nc2c3ccccc3ccn12,1,-2,-20,90*,-2,58*,-6
CCOc1ccc(NC(=O)CNS(=O)(=O)c2c(C)cc(C)cc2C)cc1,-3,7,-29,82*,-6,62*,0
C=CCOn1c(=O)c(-c2ccc(OC)cc2)[n+]([O-])c2ccccc21,-2,-4,-1,98*,1,33,48*
Cc1ccc(C2(SCC(N)C(=O)O)c3ccccc3-c3ccccc32)cc1 (stereo not drawn),x,x,x,x,3,x,x
CCCN1CCN(c2ccc([N+](=O)[O-])cc2C#N)CC1,-19,2,-13,83*,-9,39,46*
CCN(CC)c1ccc(N=Nc2ncn[nH]2)cc1,-20,-10,-1,139*,-1,35,56*
O=[N+]([O-])c1ccc(-[n+]2ccc3ccccc3c2)c([N+](=O)[O-])c1,-5,x,-3,78*,-6,47,60*
Cc1nn(C)cc1/C=N/NC(=O)c1ccc2c(c1)OCO2,-8,19,0,83*,-4,10,9
Cc1[nH]n(-c2ccc(Br)cc2)c(=O)c1/C=N/NC(=O)c1ccccc1,x,-4,x,x,-1,x,x
O=C(Nc1ccc2c(c1)OCCO2)c1ccc(Cl)c(S(=O)(=O)N2CCOCC2)c1,-28,-13,-31,9,-7,x,x
Cc1ccc(-c2nc(C)c(C(=O)O)s2)cc1,-7,-8,0,13,-1,x,x
SMILES,OX1R antag-1,GPR7 antag,CHO parental Ca,OX1R antag-2,GalR3 antagonist,OX1R HTRF conf,CHO-K1 HTRF
O=c1oc2ccccc2cc1-c1cn2ccccc2n1,0,-9,6,95*,-4,72*,20*
CCS(=O)(=O)c1ccc(Sc2nncn2C)c([N+](=O)[O-])c1,-1,3,-2,96*,0,32,51*
Cc1cnnc2ccc3c(no[n+]3[O-])c12,-4,-10,-3,126*,0,43,54*
CN1CCCCC(NC(=O)c2c(F)cccc2F)C1=O (stereo not drawn),x,x,x,x,-5,x,x
NC(=O)c1ccsc1NC(=O)c1ccc2c(c1)CCCC2,-11,-6,-4,79*,0,66*,2
NC(=O)c1c(N)[nH]c(C(=O)c2ccccc2)c1-c1ccccc1Br,x,x,x,x,-6,x,x
O=C(O)c1cccc2c1C(=O)c1ccccc1C2=O,-8,11,-5,85*,-5,64*,110*
O=C(CSc1ccc(-c2ccccc2)nn1)c1ccccc1,-5,-11,-21,82*,1,41,10
Cc1ccc(-c2cc(C(=O)N/N=C/c3ccc([N+](=O)[O-])o3)c3ccccc3n2)o1,x,-7,x,x,-1,x,x
CC1(C(=O)NCc2cccc3ccccc23)CCN1C(=O)C1(c2ccccc2)CCCC1 (stereo not drawn),x,x,x,x,-1,x,x
NS(=O)(=O)c1ccc(S(=O)(=O)N2CCCC(c3ccccc3)C2)cc1 (stereo not drawn),x,x,x,x,-4,x,x
O=C(C1CCCN(S(=O)(=O)c2ccccc2[N+](=O)[O-])C1)N1CCCC1 (stereo not drawn),22,4,1,122*,-2,27,4
COc1ccccc1NCC(O)Cn1c2ccccc2c2ccccc21 (stereo not drawn),-3,6,-11,35,-5,x,x
O=c1c2ccccc2nc2n1-c1ccccc1CCC2,5,-16,-14,7,0,x,x
O=C(COC(=O)c1ccc([N+](=O)[O-])s1)NCc1ccccc1,-22,-8,-5,124*,-13,28,18*
CC(=O)c1ccc(NC(=O)NNS(=O)(=O)c2ccc([N+](=O)[O-])cc2)cc1,-3,-11,-5,43,0,x,x
COc1ccc2cc3c(N)c(C(=O)N4CCCC4)sc3nc2c1,6,-11,-11,98*,1,89*,11
CCn1c(O)c(/C=C2\C=Nc3ccccc32)sc1=O,16,-9,-20,86*,-1,86*,6
N#Cc1cc([N+](=O)[O-])ccc1Oc1ccc(-c2nnco2)cc1,-5,13,6,79*,-7,35,42*
Cc1cccc(-n2c3nc(=O)[nH]c(=O)c-3cc3cc([N+](=O)[O-])ccc32)c1,-6,9,2,77*,-2,68*,66*
O=C(O)c1ccc2c3c(ncnc13)-c1ccccc1C2=O,-3,-9,-6,186*,x,58*,98*
CCCCN(CC)CCCNC(=O)c1cc2cc3ccc(OC)cc3nc2o1,-20,-8,-25,104*,0,45,49*
Cc1noc(/C=C/c2cccnc2)c1[N+](=O)[O-],-14,2,2,79*,-8,68*,84*
CCCCc1c(-c2ccccc2OC)ncn1Cc1c(Cl)cccc1Cl,x,x,x,x,-8,x,x

# Assay outcomes as filed in PubChem BioAssay.
